According to ChEMBL document CHEMBL1156833, “The discovery of MK-0674, an orally bioavailable cathepsin K inhibitor” (Bioorg Med Chem Lett, 2010):
pIC50: −log10 of the molar value.

Assays:
Homo sapiens [1] = species: Homo sapiens; test: Selectivity ratio of IC50 for human cathepsin B to IC50 for humanized rabbit cathepsin K
[2] = Half life in po dosed rat; type: ADME, organism-based; settings: in vivo
How it was run: (§1)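 Pharmacokinetics in rats, rabbits and rhesus monkeys after oral dosing in 1% methocel vehicle. Half-life and oral bioavailability were derived from the plasma profiles.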

[3] = Decrease in bone resorption assessed as corrected bone resorption measured as ratio of bone resorption IC50 x humanized rabbit cathepsin K IC50 to rabbit cathepsin K IC50 equation; type: functional, tissue-based, Bone element
Homo sapiens [4] = species: Homo sapiens; test: Selectivity ratio of IC50 for human cathepsin L to IC50 for humanized rabbit cathepsin K
[5] = Oral bioavailability in rat; type: ADME, organism-based; settings: in vivo; how it was run: as §1
Homo sapiens [6] = species: Homo sapiens; test: Selectivity ratio of IC50 for human cathepsin S to IC50 for humanized rabbit cathepsin K
Cathepsin K = Cathepsin K (Homo sapiens, UniProt P43235); test: Inhibition of humanized rabbit cathepsin K
Homo sapiens [7] = species: Homo sapiens; test: Selectivity ratio of IC50 for human cathepsin F to IC50 for humanized rabbit cathepsin K
Canis familiaris [8] = test: Metabolic stability in dog at 25 mg/kg, po and 5 mg/kg, iv up to 24 hrs; type: ADME, organism-based, Canis lupus familiaris; settings: in vivo
Hepatocyte [9] = test: (§2) Metabolic stability in rat hepatocytes assessed as formation ratio of (S)-N-(1-cyanocyclopropyl)-2-((S)-1-(4'-((R)-2,2-difluoro-1-hydroxyethyl)biphenyl-4-yl)-2,2,2-trifluoroethylamino)-4-fluoro-4-methylpentanamide to (S)-N-(1-cyanocyclopropyl)-2-((S)-1-(4'-((S)-2,2-difluoro-1-hydroxyethyl)biphenyl-4-yl)-2,2,2-trifluoroethylamino)-4-fluoro-4-methylpentanamide; type: ADME, cell-based
[10] = as §2, with “in dog” for “in rat”; type: ADME, cell-based, Canis lupus familiaris, Hepatocyte
[11] = as §2, with “in rabbit” for “in rat”; type: ADME, cell-based, Oryctolagus cuniculus, Hepatocyte
Rattus norvegicus [12] = test: Metabolic stability in rat at 25 mg/kg, po after up to 24 hrs; type: ADME, organism-based; set-up: dose 25 mg/kg, route oral; settings: in vivo
Hepatocyte [13] = test: as §2, with “in human” for “in rat”; type: ADME, cell-based
Rattus norvegicus [14] = test: (§3) Metabolic stability in rat assessed as formation ratio of (S)-N-(1-cyanocyclopropyl)-2-((S)-1-(4'-((R)-2,2-difluoro-1-hydroxyethyl)biphenyl-4-yl)-2,2,2-trifluoroethylamino)-4-fluoro-4-methylpentanamide to (S)-N-(1-cyanocyclopropyl)-2-((S)-1-(4'-((S)-2,2-difluoro-1-hydroxyethyl)biphenyl-4-yl)-2,2,2-trifluoroethylamino)-4-fluoro-4-methylpentanamide at 25 mg/kg, po and 5 mg/kg, iv; type: ADME, organism-based; settings: in vivo
Rattus norvegicus [15] = test: Metabolic stability in rat at 25 mg/kg, po and 5 mg/kg, iv up to 24 hrs; type: ADME, organism-based; settings: in vivo
Canis familiaris [16] = test: as §3, with “in dog” for “in rat”; type: ADME, organism-based, Canis lupus familiaris; settings: in vivo
[17] = Oral bioavailability in squirrel monkey; type: ADME, organism-based; settings: saimiri, in vivo
[18] = Half life in po dosed rhesus monkey; type: ADME, organism-based, Macaca mulatta; settings: in vivo; how it was run: as §1
[19] = Metabolic stability in rabbit hepatocytes assessed as compound remaining; type: ADME, cell-based, Oryctolagus cuniculus, Hepatocyte
Hepatocyte [20] = test: Metabolic stability in rat hepatocytes assessed as compound remaining; type: ADME, cell-based
[21] = Oral bioavailability in rhesus monkey; type: ADME, organism-based, Macaca mulatta; settings: in vivo; how it was run: as §1
[22] = Oral bioavailability in rabbit; type: ADME, organism-based, Oryctolagus cuniculus; settings: in vivo; how it was run: as §1
[23] = Metabolic stability in rhesus monkey hepatocytes assessed as compound remaining; type: ADME, cell-based, Macaca mulatta, Hepatocyte
[24] = Half life in po dosed rabbit; type: ADME, organism-based, Oryctolagus cuniculus; settings: in vivo; how it was run: as §1
Rattus norvegicus [25] = test: Metabolic stability in rat assessed as conversion to (S)-N-(1-cyanocyclopropyl)-2-((S)-1-(4'-((R)-2,2-difluoro-1-hydroxyethyl)biphenyl-4-yl)-2,2,2-trifluoroethylamino)-4-fluoro-4-methylpentanamide at 25 mg/kg, po; type: ADME, organism-based; set-up: dose 25 mg/kg, route oral; settings: in vivo

Compound	Ratio IC50 (Homo sapiens [1])	pIC50 [3]	Ratio IC50 (Homo sapiens [4])	bioavailability [5]	Ratio IC50 (Homo sapiens [6])	pIC50 (Cathepsin K)	Ratio IC50 (Homo sapiens [7])	also measured
CC(C)(F)C[C@H](N[C@@H](c1ccc(-c2ccc(C(C)(C)O)cc2)cc1)C(F)(F)F)C(=O)NC1(C#N)CC1	2200	8.00	28900	24%	715	9.70	2410	half-life [2]: < 1 h
CC(C)(F)C[C@H](N[C@@H](c1ccc(-c2ccc(C(=O)C(F)F)cc2)cc1)C(F)(F)F)C(=O)NC1(C#N)CC1								Stability (Canis familiaris [8]): Stable; Ratio (Hepatocyte [9]): 24; Ratio [10]: 5; Ratio [11]: 48; Stability (Rattus norvegicus [12]): Stable; Ratio (Hepatocyte [13]): > 200; Ratio (Rattus norvegicus [14]): > 10; Stability (Rattus norvegicus [15]): Stable; Ratio (Canis familiaris [16]): 5
CC(C)(F)C[C@H](N[C@@H](c1ccc(-c2ccc(C3(C(N)=O)CC3)cn2)cc1)C(F)(F)F)C(=O)NC1(C#N)CC1	3920	7.46	3700		849	9.30	3440	
Cc1csc(-c2ccc([C@H](N[C@@H](CC(C)(C)F)C(=O)NC3(C#N)CC3)C(F)(F)F)cc2)n1	4040	7.85	18800	10%	777	9.52	1980	bioavailability [17]: 5%
CC(C)(F)C[C@H](N[C@@H](c1ccc(-c2ccc(S(C)(=O)=O)cc2)cc1)C(F)(F)F)C(=O)NC1(C#N)CC1 [ODANACATIB]	5170	8.30	15000		300	9.70	3230	
CC(C)(F)C[C@H](N[C@@H](c1ccc(-c2ccc([C@H](O)C(F)F)cc2)cc1)C(F)(F)F)C(=O)NC1(C#N)CC1	1470	8.15	14100	86%	197	9.40	1600	half-life [2]: 10 h; half-life [18]: 6 h; Stability [19]: 70%; Stability (Hepatocyte [20]): 94%; bioavailability [21]: 139%; bioavailability [22]: 132%; Stability [23]: 88%; half-life [24]: 8 h
[2H][C@](O)(c1ccc(-c2ccc([C@H](N[C@@H](CC(C)(C)F)C(=O)NC3(C#N)CC3)C(F)(F)F)cc2)cc1)C(F)F								Stability (Canis familiaris [8]): Stable; Stability (Rattus norvegicus [12]): Stable; Stability (Rattus norvegicus [15]): Stable; Stability (Rattus norvegicus [25]): Unstable
CC(C)(F)C[C@H](N[C@@H](c1ccc(-c2ccc(C3(O)CC3)cn2)cc1)C(F)(F)F)C(=O)NC1(C#N)CC1	3640		18000	7%	210	9.52	2760	
[2H][C@@](O)(c1ccc(-c2ccc([C@H](N[C@@H](CC(C)(C)F)C(=O)NC3(C#N)CC3)C(F)(F)F)cc2)cc1)C(F)F								Stability (Canis familiaris [8]): Stable; Stability (Rattus norvegicus [12]): Stable; Stability (Rattus norvegicus [15]): Stable; Stability (Rattus norvegicus [25]): Unstable
CC(C)(F)C[C@H](N[C@@H](c1ccc(-c2ccc([C@@H](O)C(F)F)cc2)cc1)C(F)(F)F)C(=O)NC1(C#N)CC1	1160	8.00	11900	122%	243	9.40	1460	half-life [2]: 7 h; half-life [18]: 11 h; Stability [19]: 93%; Stability (Hepatocyte [20]): 95%; bioavailability [21]: 64%; bioavailability [22]: 70%; Stability [23]: 93%; half-life [24]: 14 h
C[C@H](C(N)=O)c1ccc(-c2ccc([C@H](N[C@@H](CC(C)(C)F)C(=O)NC3(C#N)CC3)C(F)(F)F)cc2)cc1	1440	7.46	21300		693	9.70	3590	
CC(C)(F)C[C@H](N[C@@H](c1ccc(-c2ccc(S(C)(=O)=O)nc2)cc1)C(F)(F)F)C(=O)NC1(C#N)CC1	725	8.10	1300		28	8.59		
CC(C)(F)C[C@H](N[C@@H](c1ccc(-c2ccc(C3(C(N)=O)CC3)cc2)cc1)C(F)(F)F)C(=O)NC1(C#N)CC1	1560	7.92	11100	8%	766	9.70	2380	bioavailability [17]: 5%
CC(C)(F)C[C@H](N[C@@H](c1ccc(-c2ccc(C3(O)CC3)cc2)cc1)C(F)(F)F)C(=O)NC1(C#N)CC1	1420	7.89	11000		106	9.70	1150	
CC(C)(F)C[C@H](N[C@@H](c1ccc(-c2ccc3ncccc3c2)cc1)C(F)(F)F)C(=O)NC1(C#N)CC1	3000	8.10	6020		44	9.40		
